An excerpt weighted towards active compounds, which were near 9.4% of everything screened.
T cruzi inh – T. cruzi replication inhibition | 1.4% of 300,000 active | inhibition, % (test concentration not listed) | T. cruzi beta-gal in NIH3T3, luminescence, 90 h;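 active = mean inhibition across valid replicates above about 55%, limit read from the data; inconclusive = mean below that limit but half or more replicates reach it; inactive = mean below it, under half of replicates reach it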;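 note: signal also drops with host cell toxicity which is not excluded here; higher percent means less beta-gal luminescence so fewer parasites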
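assay system = mouse NIH/3T3 fibroblasts infected with β-gal-expressing T. cruzi Tulahuen C4 | input = 5,000 NIH/3T3 host cells per well | buffer or medium = DMEM plus 2% FBS | timing = 3 h host attachment, then at least 90 h co-culture | measured by = GalScreen luminescence, 60 min | evaluation = luminescence reflecting intracellular parasite burden, expressed as percent inhibition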
CSC inhib – cancer stem cell inhibition; inhibition, % at 7.5 µM; 1.1% of 300,000 active; AID 2717; cancer stem cell-like cells viability, luminescence; in the data active = inhibition above about 75%; inconclusive = no clear call, values can overlap the other calls; tested in HMLE shEcad cells
Beta apoptosis – beta cell apoptosis inhibition; INS-1E cytokine-induced death, ATP luminescence, 48 h; percent of positive-control rescue, neutral wells zero; protection from apoptosis, % (concentration not given with the values); 0.8% of 300,000 active; AID 435005;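 active = Every replicate reaches about 75%, or at least half do and their mean reaches it too, limit read from the data; inconclusive = At least half of replicates reach the limit but their mean does not; inactive = Under half of replicates reach the limit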;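 note: higher means more ATP so stronger rescue from cytokine killing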
SKKanGAS inh – SKKanGAS growth inhibition; AID 1662; inhibition, % at 7.5 µM; S. pyogenes SKKanGAS, kanamycin growth, BacTiter-Glo, 6 h; 1.3% of 300,000 active;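 active = mean replicate score, as percent of positive control median, at least 50; inconclusive = mean below 50 but one replicate at or above 50; inactive = mean and every replicate below 50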;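 note: strain carries kanamycin resistance gene driven by streptokinase promoter and grows in 40 µg/ml kanamycin; loss of luminescence reflects streptokinase promoter inhibition or plain growth inhibition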
Lmaj promast – Leishmania major promastigote growth inhibition; Leishmania major promastigotes, resazurin fluorescence viability; 9% of 200,000 active; inhibition, % at 10 µM; in the data active = inhibition above about 50%;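 note: promastigotes grown with compound for 44 hours at 28 °C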
Mdm2-MdmX inh – inhibitors of human Mdm2/MdmX interaction; SaOS-2 split-luciferase Mdm2/MdmX complementation, luminescence; O15151+Q00987; inhibition, % at 8 µM; 3% of 330,000 active; AID 485346;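 active = inhibition of at least 50% at 8 µM in the primary screen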
Target sequence (O15151 whole entry, looked up): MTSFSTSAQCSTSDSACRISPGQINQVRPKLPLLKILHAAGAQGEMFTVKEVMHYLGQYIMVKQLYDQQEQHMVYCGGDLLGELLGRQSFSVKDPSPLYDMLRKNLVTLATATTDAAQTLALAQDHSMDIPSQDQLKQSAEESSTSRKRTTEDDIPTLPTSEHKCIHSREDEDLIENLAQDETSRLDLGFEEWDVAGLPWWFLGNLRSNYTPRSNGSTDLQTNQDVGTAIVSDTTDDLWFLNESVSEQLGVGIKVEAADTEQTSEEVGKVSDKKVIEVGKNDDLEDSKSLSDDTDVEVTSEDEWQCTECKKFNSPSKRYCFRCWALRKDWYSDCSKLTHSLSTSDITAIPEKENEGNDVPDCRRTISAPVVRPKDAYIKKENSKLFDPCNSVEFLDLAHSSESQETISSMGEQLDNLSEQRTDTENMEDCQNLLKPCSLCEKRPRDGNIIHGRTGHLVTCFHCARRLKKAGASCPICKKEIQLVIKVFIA
Target sequence (Q00987 whole entry, looked up): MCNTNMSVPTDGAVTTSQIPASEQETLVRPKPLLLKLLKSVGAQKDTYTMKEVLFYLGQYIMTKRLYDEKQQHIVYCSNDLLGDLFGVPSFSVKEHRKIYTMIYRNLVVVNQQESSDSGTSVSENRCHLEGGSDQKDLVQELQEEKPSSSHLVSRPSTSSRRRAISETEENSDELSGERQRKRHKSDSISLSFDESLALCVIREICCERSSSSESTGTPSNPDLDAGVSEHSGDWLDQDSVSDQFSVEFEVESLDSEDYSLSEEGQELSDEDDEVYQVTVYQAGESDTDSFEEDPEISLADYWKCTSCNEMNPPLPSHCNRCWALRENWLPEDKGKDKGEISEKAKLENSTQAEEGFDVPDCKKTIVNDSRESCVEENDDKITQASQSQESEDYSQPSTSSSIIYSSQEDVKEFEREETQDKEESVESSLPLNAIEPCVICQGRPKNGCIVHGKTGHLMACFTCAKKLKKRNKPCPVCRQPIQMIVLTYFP
Each line names hits and unclear results; the compound was inactive in the other large screens.

S=C(Nc1ccc(Cl)cc1)NC1CC2CCC(C1)N2Cc1ccccc1 (stereo not given)	Lmaj promast 99.7 (no result: Beta apoptosis)
O=C(C1CCC(=O)N(C2CC2)C1)N1CCC(Oc2cccc(C(F)(F)F)c2)CC1 (stereo not given)	none (no result: CSC inhib, Beta apoptosis, Lmaj promast)
COc1ccc(N2CCN(CC(=O)Nc3c(C)cc(C)cc3C)CC2)cc1	Lmaj promast 79
Cc1ccc(NC(=O)NCC2CCN(Cc3cccc(Cl)c3)CC2)cc1Cl	T cruzi inh 61.8, CSC inhib inconclusive, Beta apoptosis 120.3, Lmaj promast 87.1
CCN(CC)CCN1C(=O)c2ccccc2NC1c1ccc(F)cc1 (stereo not given)	none
C/C(=N\NC(=S)NCc1ccccc1)c1cccc(Br)c1	SKKanGAS inh 56
COc1ccc([N+](=O)[O-])cc1NC(=O)COC(=O)C1CC1	T cruzi inh 56 (no result: CSC inhib)
COc1ccc(CCNCc2ccc(OCc3ccccc3)cc2)cc1	none (no result: Lmaj promast)
Cc1ccccc1NC(=S)NC(C)C(c1cccs1)N1CCOCC1 (stereo not given)	none (no result: CSC inhib)
O=C(Nc1cccc(F)c1)Nc1ccnn1C1CCN(C(=O)c2cscn2)CC1	none (no result: Lmaj promast)
O=C(CSc1nnc(NC(=O)c2ccc(S(=O)(=O)N3CCOCC3)cc2)s1)Nc1ccccc1C(F)(F)F	Lmaj promast 92
CCN(CC)C(=O)NC1CC2CCCC(C1)N2Cc1ccccc1 (stereo not given)	none
O=C1C=C(O)c2cccc(O)c2C1=O	none (no result: T cruzi inh, SKKanGAS inh, Lmaj promast)
CCOC(=O)C1=C(COC(=O)CSc2ccc(C)cc2)NC(=O)NC1C (stereo not given)	none (no result: T cruzi inh, SKKanGAS inh, Lmaj promast)
CCn1c(=O)c(CCC(=O)NCC2CCCO2)c(C)c2c(C)nn(-c3ccc(C)cc3)c21 (stereo not given)	none (no result: Lmaj promast)
CCN(CC)S(=O)(=O)c1ccc(OC)c(NC(=S)Nc2cccc(C)c2C)c1	Lmaj promast 97
CC(=O)N1CCN(Cc2nc3cc([N+](=O)[O-])ccc3n2C)CC1	none (no result: Lmaj promast)
COc1ccc(S[C@@H](CCN2CC[C@H](NC(=O)OCc3ccccc3)CCC2=O)c2ccccc2)cc1	CSC inhib 82 (no result: T cruzi inh, SKKanGAS inh, Lmaj promast)
CC(C)CN1C(=O)C(=Nc2cccnc2)c2ccccc21	Lmaj promast 82
COc1ccc(/C=N/Nc2nc(-c3cccc(S(=O)(=O)N4CCCC4)c3)cs2)cc1OC	none
CCNCCNc1ccc(Cl)cc1[N+](=O)[O-]	Lmaj promast 60
O=C(Nc1nnc(-c2cccs2)o1)C1CC1	none
Fc1cccc2sc(Nc3nnc(-c4ccccc4)o3)nc12	SKKanGAS inh 87, Lmaj promast 83
CC1CN(C2CCN(S(=O)(=O)c3ccccc3)CC2)CC(C)O1 (stereo not given)	Lmaj promast 81 (no result: Beta apoptosis)
COc1ccc(C(C)=O)cc1COC(=O)c1cnc(Cl)c(Cl)c1	none
O=[N+]([O-])c1cc(Cl)c2cccnc2c1O	CSC inhib 98, SKKanGAS inh 83
CC1CCN(CC(=O)Nc2ccc(S(=O)(=O)N3CCC(C)CC3)cc2)CC1	none (no result: Lmaj promast)
Cn1c(=O)[nH]c(=O)c2c1nc(SCCN1CCCCC1)n2CCCc1ccccc1	Lmaj promast 98 (no result: T cruzi inh, SKKanGAS inh)
CC(=O)Nc1ccc(NC(=O)C(C)OC(=O)CNC(=O)c2ccc(-c3ccccc3)cc2)cc1 (stereo not given)	none (no result: Lmaj promast)
C/C(=N\NC(=O)c1nnn(-c2nonc2N)c1CN(C)c1ccccc1)c1ccccn1	CSC inhib 105, Beta apoptosis 86 (no result: Lmaj promast, Mdm2-MdmX inh)
Cc1ccc(NS(=O)(=O)c2cc(NC(=O)c3ccc4c(c3)NC(=O)CS4)ccc2Cl)c(C)c1	Lmaj promast 87
Cc1cccc(NC(=S)NNC(=O)c2ccc(Br)o2)c1	none (no result: CSC inhib)
CNC(=O)/C(C#N)=C\c1cc(C)n(-c2ccc(N3CCOCC3)cc2)c1C	SKKanGAS inh 62
O=S1(=O)N=C(N(CCO)/N=C/C=C/c2ccccc2)c2ccccc21	Lmaj promast 53 (no result: Mdm2-MdmX inh)
Cc1oc(-c2ccc(Cl)cc2)nc1CN1CCC(C(=O)N2CCN(Cc3ccccc3)CC2)CC1	none
Cc1cccc(N(Cc2ccccc2)C(=O)CCl)c1	T cruzi inh 72, Lmaj promast 81 (no result: CSC inhib, Beta apoptosis, Mdm2-MdmX inh)
CC(Nc1ncnc2sccc12)c1ccccc1 (stereo not given)	none (no result: Beta apoptosis, Lmaj promast)
CC1/C(=N/O)CC(c2ccccc2)NC1c1ccccc1 (stereo not given)	none
O=C(Nc1ccc(-n2cnnn2)cc1)c1cc(S(=O)(=O)N2CCCC2)ccc1Cl	none (no result: T cruzi inh, CSC inhib, Beta apoptosis, SKKanGAS inh, Lmaj promast)
N=c1n(CC(=O)c2cccs2)c2ccccc2n1Cc1ccccc1	none (no result: Lmaj promast)
CN(C)c1ccc(-c2cc([C@H]3[C@@H]4C=CCC[C@@]4(C)C(=O)N3Cc3ccccc3)ccc2F)cc1	CSC inhib 104 (no result: Lmaj promast)
COc1ccc(-n2c(SCC3CNC(=O)O3)nnc2-c2ccc(Cl)cc2)cc1 (stereo not given)	Lmaj promast 92
CCOC(=O)C1(Cc2ccc(Cl)cc2)CCN(Cc2ccon2)CC1	Lmaj promast 95.0
O=C(Nc1ccc(Cl)c(Cl)c1)Nc1nc(-c2ccccc2)cs1	T cruzi inh 64
C=CCc1c(C)nc(C)nc1N/N=C/c1ccc(N(C)C)cc1	Beta apoptosis 100
CN1CCC(N(C)C(=O)c2sc3cc(F)ccc3c2Cl)CC1	T cruzi inh 78, Lmaj promast 90
COc1ccc(S(=O)(=O)NCC(c2cccnc2)N2CCN(c3ccccc3)CC2)cc1C (stereo not given)	T cruzi inh 63, Lmaj promast 97
CN(Cc1nc(-c2cnccn2)no1)CC1CCN(Cc2ccccc2)CC1	Lmaj promast 91.1
c1ccc2c(c1)oc1c(NCCCn3ccnc3)ncnc12	Lmaj promast 94
CCc1cccc2c1NC(=O)C21OCCO1	none (no result: Lmaj promast)
CN(C)S(=O)(=O)c1ccc(Cl)c(NC(=O)CN2CCC(Cc3ccccc3)CC2)c1	none
O=C(Nc1ccc(N2CCOCC2)cc1)C1CCN(S(=O)(=O)c2ccccc2F)CC1	none (no result: Lmaj promast)
COc1cccc(CN2CCN(Cc3ccc4c(c3)OCCO4)CC2CCO)c1 (stereo not given)	Lmaj promast 69.7 (no result: CSC inhib)
COc1ccc(CC(=O)Nc2cccc(-c3nnc(-c4ccco4)o3)c2)cc1	Lmaj promast 61
N#Cc1nc(-c2ccccc2Cl)oc1N1CCN(C(=O)c2ccco2)CC1	SKKanGAS inh 69.1 (no result: Beta apoptosis, Lmaj promast)
COc1cc(-c2nc3ccc4ccccc4c3c3c2CCC3)cc(OC)c1O	Lmaj promast 99
Cc1ccc(NC(=O)Nc2ccno2)cc1	none (no result: T cruzi inh, Beta apoptosis, Lmaj promast)
CN1CCN(Cc2ccc(Sc3ccc(Cl)cc3)c([N+](=O)[O-])c2)CC1	T cruzi inh 66, CSC inhib 86, Lmaj promast 100
c1ccc(Nc2nc(Nc3ccccc3)nc(N3CCNCC3)n2)cc1	none (no result: Lmaj promast)
CCC(=O)N1c2ccc(S(=O)(=O)N3CCN(c4ccc([N+](=O)[O-])cc4)CC3)cc2CC1C (stereo not given)	Beta apoptosis 92 (no result: Lmaj promast)
CCN(CC)c1ccc(N=Cc2ccc([N+](=O)[O-])o2)cc1	Beta apoptosis 75, Lmaj promast 91
COc1ccc(Cl)cc1Nc1nc(-c2sc(NC(=O)CC(C)C)nc2C)cs1	none
Cc1cccc(C)c1OCC(O)CN1CCN(c2ccccn2)CC1 (stereo not given)	none
O/N=C(\c1ccc(Cl)cc1Cl)c1ncc(C(F)(F)F)cc1Cl	CSC inhib inconclusive, SKKanGAS inh 51
COc1ccc(C(=O)N[C@H](C(=O)NCCCSc2ccccc2)C(C)C)cc1	none (no result: T cruzi inh, SKKanGAS inh, Lmaj promast)
